Results reported in ChEMBL document CHEMBL4706770, “SD-91 as A Potent and Selective STAT3 Degrader Capable of Achieving Complete and Long-Lasting Tumor Regression” (ACS Med Chem Lett, 2021).
Active and inactive are the calls of the source. The rule behind the calls is not given here.

How the values were obtained:
[1] = target: T1, Signal transducer and activator of transcription 3 (Homo sapiens, UniProt P40763); test: Induction of STAT3 degradation in human SU-DHL-1 cells at 0.25 to 100 uM incubated for 14 hrs by Western blot analysis; assay type: cell-based; conditions: dose 0.25-100 µM
[2] = Drug uptake in SCID mouse xenografted with human MOLM16 cells assessed as drug level in tumor tissue at 50 mg/kg, iv measured after 1 hrs by LC-MS/MS; assay type: ADME, organism-based; conditions: read-out: Drug uptake
Outline: (§1)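 SCID mice bearing MOLM-16 xenografts given a single iv dose of 50 mg/kg. Concentrations of parent and hydrolysis product measured in plasma (ng/mL) and tumor tissue (ng/g) at 1, 6 and 24 h.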

[3] = Drug metabolism in buffer pH 4 assessed as conversion to (2-(((5S,8S,10aR)-8-(((S)-5-amino-1-(benzhydrylamino)-1,5-dioxopentan-2-yl)carbamoyl)-3-(8-(2-(2,6-dioxopiperidin-3-yl)-1-oxoisoindolin-4-yl)oct-7-ynoyl)-6-oxodecahydropyrrolo[1,2-a][1,5]diazocin-5-yl)carbamoyl)-1H-indole-5-carbonyl)phosphonic acid by measured after 2 days at 37 degC by LC/MS/MS analysis; conditions: time 2.0 day
Outline: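 Parent compound incubated in buffer at pH 4 or pH 8, at room temperature or 37 °C. Percentages of the parent, the hydrolysis product and the glutarimide ring-opened product followed over time, up to 96 h.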

[4] = Drug uptake in SCID mouse xenografted with human MOLM16 cells assessed as drug level in tumor tissue at 50 mg/kg, iv measured after 24 hrs by LC-MS/MS; assay type: ADME, organism-based; conditions: read-out: Drug uptake; outline: as §1
[5] = Drug uptake in SCID mouse xenografted with human MOLM16 cells assessed as (2-(((5S,8S,10aR)-8-(((S)-5-amino-1-(benzhydrylamino)-1,5-dioxopentan-2-yl)carbamoyl)-3-(8-(2-(2,6-dioxopiperidin-3-yl)-1-oxoisoindolin-4-yl)oct-7-yno yl)-6-oxodecahydropyrrolo[1,2-a][1,5]diazocin-5-yl)carbamoyl)-1H-indole-5-carbonyl)phosphonic acid level in tumor tissue at 50 mg/kg, iv measured after 6 hrs by LC-MS/MS; assay type: ADME, organism-based; conditions: in vivo; outline: as §1
[6] = Drug uptake in SCID mouse xenografted with human MOLM16 cells assessed as drug level in plasma at 50 mg/kg, iv measured after 6 hrs by LC-MS/MS; assay type: ADME, organism-based; outline: as §1
[7] = Drug metabolism in complete cell culture medium assessed as 5-amino-4-(4-(8-((5S,8S,10aR)-8-((S)-5-amino-1-(benzhydrylamino)-1,5-dioxopentan-2-ylcarbamoyl)-6-oxo-5-(5-(phosphonocarbonyl)-1H-indole-2-carboxamido)octahydropyrrolo[1,2-a][1,5]diazocin-3(4H)-yl)-8-oxooct-1-ynyl)-1-oxoisoindolin-2-yl)-5-oxopentanoic acid after 96 hrs by LC/MS/MS analysis
Outline: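 Parent compound incubated in the cell culture medium used for the cellular assays, with or without cells, at 37 °C. Percentages of the hydrolysis product and the glutarimide ring-opened product measured at time points up to 96 h.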

[8] = Drug uptake in SCID mouse xenografted with human MOLM16 cells assessed as drug level in plasma at 50 mg/kg, iv measured after 24 hrs by LC-MS/MS; assay type: ADME, organism-based; outline: as §1
[9] = Drug uptake in SCID mouse xenografted with human MOLM16 cells assessed as drug level in tumor tissue at 50 mg/kg, iv measured after 6 hrs by LC-MS/MS; assay type: ADME, organism-based; conditions: read-out: Drug uptake; outline: as §1
[10] = target: T1, Signal transducer and activator of transcription 3; test: Binding affinity to recombinant STAT3 (unknown origin) assessed as inhibition constant incubated for 1 hr by fluorescence polarization assay
Outline: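 Competitive fluorescence-polarization binding assay with recombinant human STAT3 protein. Ki derived from competitive binding curves.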

[11] = Drug uptake in SCID mouse xenografted with human MOLM16 cells assessed as drug level in plasma at 50 mg/kg, iv measured after 1 hrs by LC-MS/MS; assay type: ADME, organism-based; outline: as §1
[12] = target: Signal transducer and activator of transcription 2 (Homo sapiens, UniProt P52630); test: Induction of STAT2 degradation in human SUP-M2 cells at 0.25 to 100 uM incubated for 14 hrs by Western blot analysis; assay type: cell-based; conditions: SUPM2, dose 0.25-100 µM
Outline: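 SU-DHL-1 or SUP-M2 cells treated over 25 nM to 100 μM. STAT family proteins assessed by Western blot.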

Mus musculus [13] = test: In vivo induction of STAT3 degradation in SCID mouse xenografted with human MOLM16 cells assessed as reduction in total STAT3 level in tumor tissue at 50 mg/kg, iv measured after 24 hrs by immunoblotting analysis; assay type: functional, organism-based
Outline: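 SCID mice bearing MOLM-16 or SU-DHL-1 xenografts given a single iv dose of 50 mg/kg or dosing vehicle. Tumor lysates immunoblotted for p-STAT3 Y705 and total STAT3 at time points up to 48 h (MOLM-16) and 24 h (SU-DHL-1).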

[14] = target: T1, Signal transducer and activator of transcription 3; test: Induction of STAT3 degradation in human SUP-M2 cells at 0.25 to 100 uM incubated for 14 hrs by Western blot analysis; assay type: cell-based; conditions: SUPM2, dose 0.25-100 µM
Mus musculus [15] = test: In vivo induction of STAT6 degradation in SCID mouse xenografted with human MOLM16 cells assessed as reduction in STAT6 in tumor tissue at 50 mg/kg, iv measured after 24 hrs by immunoblotting analysis; assay type: functional, organism-based
Outline: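 SCID mice bearing MOLM-16 tumors given a single iv dose of 50 mg/kg or dosing vehicle. Tumor lysates immunoblotted for STAT3, STAT1 and STAT6 at time points from 1 h to at least 24 h.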

[16] = target: T1, Signal transducer and activator of transcription 3; test: Induction of STAT3 degradation in human MOLM-16 cells assessed as decrease in STAT3 level at 10 uM incubated for 4 hrs by proteomic analysis; assay type: cell-based; conditions: MOLM16
Outline: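 MOLM-16 cells treated with 1 or 10 μM for 4 h. Protein levels measured by quantitative proteomics across more than 7000 proteins.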

[17] = target: T2, Signal transducer and activator of transcription 4 (Homo sapiens) (UniProt Q14765); test: Induction of STAT4 degradation in human SUP-M2 cells at 0.25 to 100 uM incubated for 14 hrs by Western blot analysis; assay type: cell-based; conditions: SUPM2, dose 0.25-100 µM
T2 sequence (whole entry): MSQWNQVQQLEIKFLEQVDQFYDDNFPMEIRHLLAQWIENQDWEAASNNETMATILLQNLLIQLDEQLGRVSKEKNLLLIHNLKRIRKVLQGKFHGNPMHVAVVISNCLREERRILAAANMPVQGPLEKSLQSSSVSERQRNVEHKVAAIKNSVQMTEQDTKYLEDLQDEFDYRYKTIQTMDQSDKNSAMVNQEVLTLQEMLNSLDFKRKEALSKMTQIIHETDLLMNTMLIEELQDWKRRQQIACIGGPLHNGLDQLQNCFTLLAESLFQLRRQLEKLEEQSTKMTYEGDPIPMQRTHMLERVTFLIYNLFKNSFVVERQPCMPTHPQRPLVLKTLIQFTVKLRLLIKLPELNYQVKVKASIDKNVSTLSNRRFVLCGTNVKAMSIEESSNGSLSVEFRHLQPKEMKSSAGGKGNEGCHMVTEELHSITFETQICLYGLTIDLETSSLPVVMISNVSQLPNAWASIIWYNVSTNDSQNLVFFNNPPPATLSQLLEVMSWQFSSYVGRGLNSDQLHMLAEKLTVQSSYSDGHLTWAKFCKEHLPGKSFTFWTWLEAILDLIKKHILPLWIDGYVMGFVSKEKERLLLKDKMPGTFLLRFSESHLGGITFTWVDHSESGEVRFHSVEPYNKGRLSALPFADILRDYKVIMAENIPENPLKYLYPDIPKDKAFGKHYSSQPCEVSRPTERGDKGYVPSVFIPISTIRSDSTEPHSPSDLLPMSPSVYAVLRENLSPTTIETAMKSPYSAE

T1 sequence (P40763 whole entry): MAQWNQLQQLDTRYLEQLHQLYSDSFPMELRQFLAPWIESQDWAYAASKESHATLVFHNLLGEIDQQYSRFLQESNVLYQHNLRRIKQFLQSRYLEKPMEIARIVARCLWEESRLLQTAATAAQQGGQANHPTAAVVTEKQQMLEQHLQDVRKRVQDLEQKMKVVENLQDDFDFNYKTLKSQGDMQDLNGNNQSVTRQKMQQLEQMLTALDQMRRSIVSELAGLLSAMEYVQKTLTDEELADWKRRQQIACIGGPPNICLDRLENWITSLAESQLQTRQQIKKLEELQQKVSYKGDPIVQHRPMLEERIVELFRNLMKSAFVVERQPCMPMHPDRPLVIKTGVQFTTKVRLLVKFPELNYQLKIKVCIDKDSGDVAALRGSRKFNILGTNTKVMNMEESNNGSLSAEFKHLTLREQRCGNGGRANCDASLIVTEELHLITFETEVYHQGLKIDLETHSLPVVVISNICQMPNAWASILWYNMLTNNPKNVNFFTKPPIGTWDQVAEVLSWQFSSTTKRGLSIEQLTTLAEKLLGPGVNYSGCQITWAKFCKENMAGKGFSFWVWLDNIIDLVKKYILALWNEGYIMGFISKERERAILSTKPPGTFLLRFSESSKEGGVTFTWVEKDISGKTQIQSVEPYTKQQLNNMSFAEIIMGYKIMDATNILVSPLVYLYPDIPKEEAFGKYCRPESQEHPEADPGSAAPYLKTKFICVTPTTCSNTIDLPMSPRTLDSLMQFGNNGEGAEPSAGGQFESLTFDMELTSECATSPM
Sequence of Signal transducer and activator of transcription 2 (P52630 whole entry): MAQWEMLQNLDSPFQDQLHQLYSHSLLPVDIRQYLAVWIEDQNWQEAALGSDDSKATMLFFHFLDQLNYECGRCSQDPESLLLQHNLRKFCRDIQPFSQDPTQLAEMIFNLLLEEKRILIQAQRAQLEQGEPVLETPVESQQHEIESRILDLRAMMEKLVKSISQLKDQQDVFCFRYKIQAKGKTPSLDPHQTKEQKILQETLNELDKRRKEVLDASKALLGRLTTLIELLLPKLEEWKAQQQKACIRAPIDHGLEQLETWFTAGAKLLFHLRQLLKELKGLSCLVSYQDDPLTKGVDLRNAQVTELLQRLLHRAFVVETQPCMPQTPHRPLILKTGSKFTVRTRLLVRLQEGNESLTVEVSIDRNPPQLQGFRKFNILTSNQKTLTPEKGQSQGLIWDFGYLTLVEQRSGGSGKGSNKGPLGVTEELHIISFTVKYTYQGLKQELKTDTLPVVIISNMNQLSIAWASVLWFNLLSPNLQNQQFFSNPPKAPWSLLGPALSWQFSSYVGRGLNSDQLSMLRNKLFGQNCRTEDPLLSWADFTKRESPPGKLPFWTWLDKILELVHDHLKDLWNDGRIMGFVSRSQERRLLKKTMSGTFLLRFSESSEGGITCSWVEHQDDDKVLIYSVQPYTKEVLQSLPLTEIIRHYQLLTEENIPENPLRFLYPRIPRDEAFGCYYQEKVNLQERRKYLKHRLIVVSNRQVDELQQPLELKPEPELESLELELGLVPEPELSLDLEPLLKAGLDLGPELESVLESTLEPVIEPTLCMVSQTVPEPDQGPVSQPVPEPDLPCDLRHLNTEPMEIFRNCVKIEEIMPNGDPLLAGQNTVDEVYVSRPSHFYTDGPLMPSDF

SMILES	Activity [1]	concentration at 1 h [2]	Drug metabolism [3]	concentration at 24 h [4]	Drug uptake [5]	concentration at 6 h [6]	Drug metabolism [7]	concentration at 24 h [8]	concentration at 6 h [9]	Ki [10]	concentration at 1 h [11]	Activity [12]	Activity (Mus musculus [13])	Activity [14]	Activity (Mus musculus [15])	Activity [16]	Activity [17]
NC(=O)CC[C@H](NC(=O)[C@@H]1CC[C@@H]2CCN(C(=O)CCCCCC#Cc3cccc4c3CN(C3CCC(=O)NC3=O)C4=O)C[C@H](NC(=O)c3cc4cc(C(F)(F)P(=O)(O)O)ccc4[nH]3)C(=O)N21)C(=O)NC(c1ccccc1)c1ccccc1 (stereo partly drawn)	inactive	7720 ng/g	50%	275 ng/g	1750 ng/g	1300 ng/mL	10%	58 ng/mL	580 ng/g	11.7 nM	103000 ng/mL	–	–	–	–	–	–
NC(=O)CC[C@H](NC(=O)[C@@H]1CC[C@@H]2CCN(C(=O)CCCCCC#Cc3cccc4c3CN(C3CCC(=O)NC3=O)C4=O)C[C@H](NC(=O)c3cc4cc(C(=O)P(=O)(O)O)ccc4[nH]3)C(=O)N21)C(=O)NC(c1ccccc1)c1ccccc1 (stereo partly drawn)	Active	16200 ng/g	–	1800 ng/g	–	49200 ng/mL	< 10%	1360 ng/mL	4780 ng/g	5.1 nM	85500 ng/mL	inactive	Active	Active	inactive	Active	–
CC(=O)N1CC[C@H]2CC[C@@H](C(=O)N[C@@H](CCC(N)=O)C(=O)NC(c3ccccc3)c3ccccc3)N2C(=O)[C@@H](NC(=O)c2cc3cc(C(F)(F)P(=O)(O)O)ccc3[nH]2)C1	inactive	–	–	–	–	–	–	–	–	–	–	inactive	–	inactive	–	–	inactive
CC(=O)N1CC[C@H]2CC[C@@H](C(=O)N[C@@H](CCC(N)=O)C(=O)NC(c3ccccc3)c3ccccc3)N2C(=O)[C@@H](NC(=O)c2cc3cc(C(=O)P(=O)(O)O)ccc3[nH]2)C1	inactive	–	–	–	–	–	–	–	–	–	–	inactive	–	inactive	–	–	inactive
